In ChEMBL document CHEMBL1138477, “8-(4-Methoxyphenyl)pyrazolo[1,5-a]-1,3,5-triazines: selective and centrally active corticotropin-releasing factor receptor-1 (CRF1) antagonists” (J Med Chem, 2009):
Activity calls are given as the source filed them.

Columns and labels:
[1] = target: T1, Corticotropin-releasing factor receptor 1 (Rattus norvegicus, UniProt P35353); test: Displacement of [125I]Tyr0-ovine CRF from CRF1 receptor in rat cortical membrane by gamma counting; assay type: cell membranes
T1 sequence (P35353 whole entry): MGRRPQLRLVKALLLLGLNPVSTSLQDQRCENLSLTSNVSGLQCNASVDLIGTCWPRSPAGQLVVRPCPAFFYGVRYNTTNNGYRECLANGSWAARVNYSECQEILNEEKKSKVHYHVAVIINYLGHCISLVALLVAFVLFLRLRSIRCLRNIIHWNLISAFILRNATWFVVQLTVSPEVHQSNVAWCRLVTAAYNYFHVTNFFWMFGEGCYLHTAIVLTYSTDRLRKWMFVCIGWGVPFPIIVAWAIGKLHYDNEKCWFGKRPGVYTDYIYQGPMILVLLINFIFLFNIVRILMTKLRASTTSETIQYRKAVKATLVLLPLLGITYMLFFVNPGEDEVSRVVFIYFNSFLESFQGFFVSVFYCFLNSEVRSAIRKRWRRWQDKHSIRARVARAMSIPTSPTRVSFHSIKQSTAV
In short: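 Inhibition of 125I-Tyr0-ovine-CRF binding to rat cortical membranes measured across dilutions of test drug; IC50 derived by iterative curve fitting.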

[2] = system: Canis familiaris; test: Ex vivo displacement of [125I]Tyr0-ovine CRF from CRF1 receptor in dog at 5 mg/kg, po measured in plasma after 2 hrs; assay type: functional; details: Canis lupus familiaris
In short: (§1)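 Beagle dogs given 5 mg/kg po (free base), in Labrafil or Tween-80/0.5% methylcellulose 1:99; plasma drawn 2 and 10 h postdose, diluted 10-fold in binding buffer, and tested for inhibition of 125I-Tyr0-ovine-CRF binding to rat receptors; mean ± SD, n = 3.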

[3] = system: Canis familiaris; test: Ex vivo displacement of [125I]Tyr0-ovine CRF from CRF1 receptor in dog at 5 mg/kg, po measured in plasma after 10 hrs; assay type: functional; details: Canis lupus familiaris; in short: as §1
[4] = system: Rattus norvegicus; test: Toxicity in Sprague-Dawley rat assessed as total distance traveled at 30 mg/kg, po after 1 hr by open-field locomotor activity test; assay type: organism-based; design: dose 30 mg/kg, route oral; details: in vivo
In short: (§2)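 Male Sprague-Dawley rats received a single oral gavage dose of 30 mg/kg (free base weight) in 0.5% methocel–Tween-80 (99:1) or vehicle alone. Behaviour was assessed 1 h postdose, as time on the rotorod in seconds for the rotorod test and total distance travelled in cm for open-field locomotor activity. Values are mean ± SEM, n = 8 per group.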

[5] = system: Rattus norvegicus; test: Toxicity in Sprague-Dawley rat assessed as time spent on rotarod at 30 mg/kg, po after 1 hr by rotarod test; assay type: organism-based; design: dose 30 mg/kg, route oral; details: in vivo; in short: as §2
[6] = system: Rattus norvegicus; test: Anxiolytic-like activity in Sprague-Dawley rat assessed as increase in time spent in open arms at 18 mg/kg, po measured after 1 hr by elevated plus maze test; assay type: functional, organism-based; design: dose 18 mg/kg
In short: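 Group-housed male Sprague-Dawley rats (180-300 g) dosed po in 0.25% Methocel 1 h before elevated plus maze; arm entry defined as all four paws in arm; percent time in open arms scored; test doses 1.0, 3.0, 10, 30 mg/kg; positive control at 18 mg/kg; n = 13-15/dose; mean ± SEM, ANOVA then Fisher's LSD.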

[7] = system: Rattus norvegicus; test: Anxiolytic-like activity in Sprague-Dawley rat assessed as decrease in latency to exit dark chamber at 10 mg/kg, po measured after 1 hr by defensive withdrawal test relative to control; assay type: functional; design: scale not given: the % may be the effect or the level left
In short: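 Male Sprague-Dawley rats (180-300 g), individually housed; open field with cylindrical dark chamber; oral dosing in 0.25% Methocel 1 h before a 15 min session scored blind via video; latency to place all four paws in open field recorded, maximum 900 s; test doses 1.0, 3.0, 10, 30 mg/kg; positive control at 10 mg/kg; n = 12/dose; Kruskal-Wallis then Mann-Whitney U.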

[8] = target: T2, Corticotropin-releasing factor receptor 1 (Homo sapiens, UniProt P34998); test: Binding affinity to CRF1 receptor in human IMR32 cells; assay type: cell-based, IMR-32
T2 sequence (P34998 whole entry): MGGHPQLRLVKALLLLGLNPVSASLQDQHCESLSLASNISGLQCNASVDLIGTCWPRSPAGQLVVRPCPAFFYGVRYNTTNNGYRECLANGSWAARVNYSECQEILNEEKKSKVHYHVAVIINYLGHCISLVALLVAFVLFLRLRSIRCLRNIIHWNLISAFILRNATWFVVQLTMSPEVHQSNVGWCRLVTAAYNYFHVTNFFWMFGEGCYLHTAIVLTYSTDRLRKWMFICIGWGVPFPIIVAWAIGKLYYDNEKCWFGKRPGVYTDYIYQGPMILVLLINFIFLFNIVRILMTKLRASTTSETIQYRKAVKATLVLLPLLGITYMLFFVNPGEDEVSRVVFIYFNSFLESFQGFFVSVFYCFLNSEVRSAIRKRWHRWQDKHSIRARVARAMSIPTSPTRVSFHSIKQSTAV

[9] = target: T1, Corticotropin-releasing factor receptor 1; test: Antagonist activity at CRF1 receptor in rat brain homogenates assessed as inhibition of CRF-stimulted cAMP production; assay type: functional, tissue-based
In short: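 Rat cortical homogenate (0.8 mg original wet weight tissue) incubated 10 min at 37 °C in 100 mM Tris-HCl pH 7.4, 10 mM MgCl2, 0.4 mM EGTA, 0.1% BSA, 1 mM IBMX, creatine phosphate/phosphocreatine kinase, 100 nM ovine-CRF; started with 1 mM ATP/[32P]ATP; [32P]cAMP separated on Dowex and alumina columns, [3H]cAMP recovery marker; n = 3.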

Row | Molecule | IC50 [1] | further results
1 | CCCN(CC1CC1)c1nc(C)nc2c(-c3ccc(OC)cc3C)c(C)nn12 | 1.96 nM | 
2 | COCCN(CCOC)c1nc(C)nc2c(-c3cc(OC)c(OC)cc3C)c(C)nn12 | 13.7 nM | 
3 | CCN(CC)c1nc(C)nc2c(-c3c(C)cc(OC)cc3OC)c(C)nn12 | 1.2 nM | inhibition in vivo at 5 mg/kg [2]: 56%; inhibition in vivo at 5 mg/kg [3]: 30%
4 | CCN(CC)c1nc(C)nc2c(-c3cc(OC)c(OC)cc3Br)c(C)nn12 | 4.06 nM | 
5 | COCCN(CCOC)c1nc(C)nc2c(-c3ccc(OC)cc3)c(C)nn12 | 11.5 nM | 
6 | COCCN(CCOC)c1nc(C)nc2c(-c3cc(F)c(OC)cc3Cl)c(C)nn12 | 1.18 nM | 
7 | COCCN(CCOC)c1nc(C)nc2c(-c3cc(OC)c(OC)cc3Br)c(C)nn12 | 4.99 nM | 
8 | CCN(CC)c1nc(C)nc2c(-c3cc(F)c(OC)cc3Cl)c(C)nn12 | 1.64 nM | 
9 | COCCN(CCOC)c1nc(C)nc2c(-c3c(C)cc(OC)cc3OC)c(C)nn12 | 7.96 nM | 
10 | C=CCN(CC=C)c1nc(C)nc2c(-c3c(C)cc(OC)cc3OC)c(C)nn12 | 1 nM | 
11 | COCCN(CCOC)c1nc(C)nc2c(-c3cc(OC)c(OC)cc3Cl)c(C)nn12 | 8 nM | 
12 | CCC(CC)Nc1nc(C)nc2c(-c3ccc(OC)cc3)c(C)nn12 | 3.8 nM | 
13 | CCC(CC)Nc1nc(C)nc2c(-c3ccc(OC)c(C)c3C)c(C)nn12 | 11.3 nM | 
14 | CCCN(CCC)c1nc(C)nc2c(-c3ccc(OC)cc3C)c(C)nn12 | 2.58 nM | 
15 | CCC1CCCCN1c1nc(C)nc2c(-c3c(C)cc(OC)cc3OC)c(C)nn12 (centres undefined) | 3.26 nM | 
16 | CCCCN(CC)c1nc(C)nc2c(-c3c(C)cc(OC)cc3C)c(C)nn12 | 4.22 nM | 
17 | CCC(CC)Nc1nc(C)nc2c(-c3cc(OC)c(OC)cc3Br)c(C)nn12 | 6.08 nM | 
18 | COc1ccc(-c2c(C)nn3c(NC4CCC4)nc(C)nc23)c(C)c1 | 24.6 nM | 
19 | COCC(COC)Nc1nc(C)nc2c(-c3ccc(OC)cc3C)c(C)nn12 | 9.7 nM | 
20 | CC[C@H](C)Nc1nc(C)nc2c(-c3c(C)cc(OC)cc3OC)c(C)nn12 | 2.9 nM | inhibition in vivo at 5 mg/kg [2]: 72%; inhibition in vivo at 5 mg/kg [3]: 74%
21 | CCN(CCC#N)c1nc(C)nc2c(-c3c(C)cc(OC)cc3OC)c(C)nn12 | 2.48 nM | 

Row | Molecule | IC50 [1] | further results
22 | CCCC(C)Nc1nc(C)nc2c(-c3c(C)cc(OC)cc3OC)c(C)nn12 (centres undefined) | 2.14 nM | 
23 | CCC(CC)Nc1nc(C)nc2c(-c3cc(F)c(OC)cc3C)c(C)nn12 | 1.9 nM | inhibition in vivo at 5 mg/kg [2]: 81%; inhibition in vivo at 5 mg/kg [3]: 25%
24 | CCCCN(CC)c1nc(C)nc2c(-c3c(C)cc(OC)cc3OC)c(C)nn12 | 1.72 nM | 
25 | CCCN(C)c1nc(C)nc2c(-c3c(C)cc(OC)cc3OC)c(C)nn12 | 6.48 nM | 
26 | CNC1=Nc2ccc(Cl)cc2C(c2ccccc2)=[N+]([O-])C1 [CHLORDIAZEPOXIDE] |  | Activity [4]: 2249 cm; Time [5]: 121 s
27 | CCOCC(COCC)Nc1nc(C)nc2c(-c3ccc(OC)cc3C)c(C)nn12 | 19.3 nM | 
28 | CCCCN(CC)c1nc(C)nc2c(-c3ccc(OC)cc3C)c(C)nn12 | 2.3 nM | 
29 | CCCN(CCC)c1nc(C)nc2c(-c3c(C)cc(OC)cc3OC)c(C)nn12 | 3.72 nM | 
30 | CCN(CC)c1nc(C)nc2c(-c3ccc(OC)c(C)c3C)c(C)nn12 | 38.6 nM | 
31 | COc1ccc(-c2c(C)nn3c(N(CCC#N)C4CC4)nc(C)nc23)c(C)c1 | 1.88 nM | 
32 | CCC(CC)Nc1nc(C)nc2c(-c3c(C)cc(OC)cc3OC)c(C)nn12 | 5 nM | inhibition in vivo at 5 mg/kg [2]: 80%; inhibition in vivo at 5 mg/kg [3]: 56%
33 | CCCN(CCC#N)c1nc(C)nc2c(-c3ccc(OC)cc3C)c(C)nn12 | 2.16 nM | 
34 | COCC(COC)Nc1nc(C)nc2c(-c3ccc(Cl)cc3Cl)c(C)nn12 | 4.2 nM | Activity [6]: Active; Activity [7]: 52%
35 | CCN(CC)c1nc(C)nc2c(-c3ccc(OC)cc3C)c(C)nn12 | 6.08 nM | 
36 | COc1cc(C)c(-c2c(C)nn3c(NC4CCC4)nc(C)nc23)c(OC)c1 | 17.4 nM | inhibition in vivo at 5 mg/kg [2]: 52%; inhibition in vivo at 5 mg/kg [3]: 46%
37 | C=CCN(C)c1nc(C)nc2c(-c3c(C)cc(OC)cc3OC)c(C)nn12 | 4.92 nM | 
38 | CCN(CCOC)c1nc(C)nc2c(-c3c(C)cc(OC)cc3OC)c(C)nn12 | 1.78 nM | inhibition in vivo at 5 mg/kg [2]: 86%; inhibition in vivo at 5 mg/kg [3]: 54%
39 | COc1ccc(-c2c(C)nn3c(N4CCCC4)nc(C)nc23)c(C)c1 | 80.7 nM | 
40 | COCCN(CCOC)c1nc(C)nc2c(-c3c(C)cc(OC)cc3C)c(C)nn12 | 2.74 nM | 
41 | H-DLTFHLLREMLEMAKAEQEAEQAALNRLLLEEA-NH2 | 1.24 nM | IC50 [8]: 2 nM; IC50 [9]: 264 nM
42 | COCCN(CC1CC1)c1nc(C)nc2c(-c3c(C)cc(OC)cc3OC)c(C)nn12 | 1.8 nM | 
